The record followed here is ChEMBL document CHEMBL3992522, “Antileishmanial Activity of Pyrazolopyridine Derivatives and Their Potential as an Adjunct Therapy with Miltefosine” (J Med Chem, 2017).

Values after ≈ are worked out from the molar mass of the structure shown. Active and inactive are the calls of the source. The rule behind the calls is not given here.

In series [1] the test system is Leishmania donovani. Nature of the series: Antileishmanial activity against Leishmania donovani amastigote forms infected in Balb/c mouse assessed as inhibition of parasitic burden in spleen at 50 mg/kg, ip administered for 5 consecutive days measured on day 7 post last treatment by Giemsa staining based assay relative to control. It counts as functional. Particulars: 168 h.

For series [2], the system named is Leishmania donovani. Nature of the series: Antileishmanial activity against Leishmania donovani MHOM/IN/80/DD8 amastigote forms harboring luciferase gene infected in mouse J774 cells after 72 hrs by Steady-Glo reagent based two fold dilution assay. Particulars: MHOM/IN/80/DD8, 72 h. It counts as functional. In a few lines: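 Promastigotes or J774-resident amastigotes treated 72 h with six two-fold dilutions from 200 µM down to 6.25 µM. Luciferase RLU fitted by four-parameter Hill non-linear regression to derive the […] inhibitory concentration (MIC).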

Series [3] concerns Leishmania donovani. Nature of the series: Induction of mitochondrial membrane potential loss in Leishmania donovani MHOM/IN/80/DD8 promastigote forms at 50 uM after 6 hrs by JC-1 staining based flow cytometry (reference value: 5.02%). It counts as functional.
Series [4] deals with Leishmania donovani. Nature of the series: Antileishmanial activity against Leishmania donovani amastigote forms infected in Balb/c mouse assessed as reduction in spleen weight at 12.5 to 200 mg/kg, ip administered for 5 consecutive days co-treated with 5 to 25 mg/kg, po miltefosine. It counts as functional, organism-based.
Series [5] deals with Mus musculus. Nature of the series: Toxicity in Balb/c mouse infected with Leishmania donovani amastigote forms assessed as changes in body weight at 12.5 to 200 mg/kg, ip administered for 5 consecutive days. It counts as organism-based. The note with it: in vivo. In a few lines:
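L. donovani-infected BALB/c mice (15-day infection, 5 per group) dosed for five consecutive days: test compound 12.5–200 mg/kg i.p. in 8% DMSO, miltefosine orally in TDW, alone or in combination. Body weight followed after treatment.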

In series [6] the test system is Leishmania donovani. The series can be described thus: Induction of apoptosis in Leishmania donovani MHOM/IN/80/DD8 promastigote forms assessed as late apoptotic cells at IC50 after 48 hrs by Annexin V-FITC/propidium iodide staining based flow cytometry (reference value: 0.86%). It counts as functional. Background: Flow cytometry measures light scatter and fluorescence of single cells or particles in a stream.

Series [7] has as its system Leishmania donovani. The series can be described thus: Induction of apoptosis in Leishmania donovani MHOM/IN/80/DD8 promastigote forms assessed as early apoptotic cells at 50 uM after 48 hrs by Annexin V-FITC/propidium iodide staining based flow cytometry (reference value: 7.41%). It counts as functional.
For series [8], the system named is Leishmania donovani. The series can be described thus: Antileishmanial activity against Leishmania donovani amastigote forms infected in Balb/c mouse assessed as reduction in liver weight at 12.5 to 200 mg/kg, ip administered for 5 consecutive days co-treated with 5 to 25 mg/kg, po miltefosine. It counts as functional, organism-based.
The subject of series [9] is Mus musculus. The series can be described thus: Restoration of T cell proliferation in Balb/c mouse splenocytes infected with Leishmania donovani amastigote forms at <25 mg/kg, ip administered for 5 consecutive days measured on day 4 and 7 post last treatment followed by soluble Leishmania donovani promastigote antigen-stimulation for 72 hrs by MTT assay relative to control. Background: Tetrazolium dyes change colour on reduction, which living cells bring about.

Series [10] deals with Leishmania donovani. Nature of the series: Antileishmanial activity against Leishmania donovani amastigote forms infected in Balb/c mouse assessed as reduction in spleen weight at 12.5 to 200 mg/kg, ip administered for 5 consecutive days. It counts as functional, organism-based.
Series [11] deals with Leishmania donovani. The series can be described thus: Antileishmanial activity against Leishmania donovani amastigote forms infected in Balb/c mouse assessed as inhibition of parasitic burden in liver at 25 mg/kg, ip administered for 5 consecutive days measured on day 7 post last treatment by Giemsa staining based assay relative to control. Particulars: 168 h.
Series [12] has as its system Leishmania donovani. Nature of the series: Antileishmanial activity against Leishmania donovani amastigote forms infected in Balb/c mouse assessed as inhibition of parasitic burden in liver at 50 mg/kg, ip administered for 5 consecutive days measured up to 7 weeks post treatment by Giemsa staining based assay. It counts as functional, organism-based.
Series [13] can be described thus: Metabolic stability in mouse liver S9 fractions at 1 mM after 60 mins in presence of NADPH by HPLC method. The note with it: read-out: Stability. It counts as ADME.
In series [14] the test system is Mus musculus. Nature of the series: Increase in TNFalpha level in Balb/c mouse splenocytes infected with Leishmania donovani amastigote forms at 25 mg/kg, ip co-treated with 5 mg/kg, po miltefosine administered for 5 consecutive days measured on day 7 post last treatment by sandwich ELISA relative to control. It counts as functional. In a few lines:
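BALB/c mice infected with L. donovani (15 days); treatment for 5 consecutive days, test compound i.p. in 8% DMSO/water, miltefosine oral in TDW; sacrificed day 4 and day 7 post-treatment, n = 5 per group. Splenocytes (2×10^6) cultured 72 h in phenol red-free RPMI 1640 with 5 μg/mL SLA; supernatant cytokines by sandwich ELISA.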
(An ELISA detects its analyte on a solid surface through an enzyme-linked reagent.)

Series [15] concerns Leishmania donovani. Nature of the series: Antileishmanial activity against Leishmania donovani MHOM/IN/80/DD8 promastigote forms harboring luciferase gene at 6.25 to 12.5 uM up to 4 days by Steady-Glo reagent based luminescence assay. It counts as functional. Summed up: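 Log-phase luciferase promastigotes at 1.0×10^6 at 24 °C, pH 7.4, given two-fold dilutions from 200 to 6.25 µM. RLU in lysed cultures measured daily for up to 4 days to plot growth curves. Three independent experiments.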

Series [16] concerns Leishmania donovani. Nature of the series: Antileishmanial activity against Leishmania donovani MHOM/IN/80/DD8 promastigote forms harboring luciferase gene at 25 uM after 72 hrs by Steady-Glo reagent based luminescence assay relative to control. It counts as functional. Particulars: MHOM/IN/80/DD8, 72 h, read-out: GI. Summed up: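 Exponential-phase Dd8-Luc promastigotes at 1×10^6/mL in M199 with 10% FBS, 24 °C, given 50 and 25 µM for 72 h. Vehicle 0.1% DMSO. Steady-Glo added 1:1, luminescence (RLU) read. IC50 from four-parameter Hill regression, derived only where inhibition exceeded 90%. Means of at least three independent experiments.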

Series [17] relates to Leishmania donovani. Nature of the series: Induction of apoptosis in Leishmania donovani MHOM/IN/80/DD8 promastigote forms assessed as early apoptotic cells at IC50 after 48 hrs by Annexin V-FITC/propidium iodide staining based flow cytometry (reference value: 7.41%). It counts as functional.
Series [18] deals with Leishmania donovani. Nature of the series: Induction of mitochondrial membrane potential loss in Leishmania donovani MHOM/IN/80/DD8 promastigote forms at 50 uM after 12 hrs by JC-1 staining based flow cytometry (reference value: 5.02%). It counts as functional.
The nature of series [19]: Cmax in Swiss mouse at 50 mg/kg, po by LC-MS/MS analysis. It counts as ADME, organism-based. Also on record: dose 50 mg/kg, route oral. Particulars: in vivo.
Series [20] concerns Leishmania donovani. Nature of the series: Antileishmanial activity against Leishmania donovani amastigote forms infected in Balb/c mouse assessed as inhibition of parasitic burden in spleen at 25 mg/kg, ip co-treated with 5 mg/kg, po miltefosine administered for 5 consecutive days measured on day 4 and 7 post last treatment by Giemsa staining based assay relative to control. It counts as functional. In a few lines: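 Combination study with seven groups of 5 infected BALB/c mice, including vehicle (8% DMSO i.p.), infected untreated and miltefosine-alone groups. Treatment daily for 5 days, test compound i.p. and miltefosine orally. Mice killed on days 4 and 7 post-treatment; liver and spleen parasite load counted on Giemsa-stained stamp smears and expressed as LDU relative to infected untreated mice. Mean ± SD, n = 5, three independent experiments.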

The subject of series [21] is Leishmania donovani. The series can be described thus: Antileishmanial activity against Leishmania donovani MHOM/IN/80/DD8 amastigote forms harboring luciferase gene infected in mouse J774 cells at 4.05 uM up to 72 hrs by Giemsa staining based assay relative to control. It counts as functional. Particulars: MHOM/IN/80/DD8, J774, 72 h. In a few lines:
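J774 macrophages in chamber slides infected with Dd8 promastigotes (1:10 cell:parasite in methods; 1:8 in legend) for 24 h, then treated 48 and 72 h. Cells methanol-fixed, stained with 20% Giemsa. Amastigotes per 100 macrophages counted against untreated infected controls.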

Usually inhibition in vivo stands for the change of the read-out against control, counted positive when it falls. What is called MIC is the lowest concentration found to suppress growth. High values mean a less susceptible organism, low ones a more susceptible organism. Usually inhibition stands for the share of the control response that was lost under treatment. Usually Cmax stands for the maximum level reached in the sampled fluid or tissue. On to `COc1ccc(C2C3=C(CCC3=O)Nc3c2c(-c2c[nH]c4ccccc24)nn3-c2ccc(Cl)c(Cl)c2)cc1OC` (stereo unspecified), for which the inhibition in vivo at 50 mg/kg with Leishmania donovani [1] is more than 91%. In addition, the minimal inhibitory concentration (MIC) against Leishmania donovani [2] was found to be 50 µM (≈ 28.6 µg/mL). In addition, the Activity with Leishmania donovani [3] is listed as 15.2%; in the series with Mus musculus [5] it was “Non-Toxic”; in the series with Leishmania donovani [6], 21%; in the series with Leishmania donovani [7] it was 11.6%; in the series on Leishmania donovani [17], 17.2%; in the series with Leishmania donovani [18], 32.9%. Moreover, the outcome with Leishmania donovani [4], with Leishmania donovani [8], in the series on Leishmania donovani [10] and in the series on Leishmania donovani [15] was Active. For the same compound, the results for the “fold change (FC)” value with Mus musculus [9] and in the series on Mus musculus [14] were 2.2 - 3.4 and 7.3, respectively. For the same compound, the inhibition in vivo at 25 mg/kg with Leishmania donovani [11] is more than 48%. In addition, the inhibition entry in the series on Leishmania donovani [12] was “Active”. The remaining at 1 h, 1000 µM in series [13] is 45%. The inhibition of growth at 25 µM in the series on Leishmania donovani [16] was 91.7%. In [19], this compound gave a Cmax of 4.88 µM. Moreover, in the series on Leishmania donovani [20], the “inhibition (INH)” value is on record as more than 97%. In the series on Leishmania donovani [21], the inhibition at 4.05 µM was more than 93%.
